In ChEMBL document CHEMBL1152146, “Non-nucleoside inhibitors of the hepatitis C virus NS5B RNA-dependant RNA polymerase: 2-aryl-3-heteroaryl-1,3-thiazolidin-4-one derivatives” (Bioorg Med Chem Lett, 2008):

Columns and labels:
[1] = molecular target: Replicase polyprotein 1ab (Severe acute respiratory syndrome-related coronavirus) (UniProt P0C6X7); assay: Inhibition of SARS coronavirus nsp12 at 0.5 mM
[2] = test system: Hepatitis C virus; assay: Inhibition of HCV 1b NS5B Cdelta21 polymerase at 0.25 mM relative to control; parameters: species or system Hepatitis C virus subtype 1b
Procedure, shortened: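 His-tagged NS5BCΔ21 (genotype 1b) RdRp assay with compound at 0.25 mM and DMSO constant at 10%. Activity without inhibitor, after subtraction of residual background, set as 100%. Values are the mean of at least three independent measurements.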

[3] = test system: Escherichia coli; assay: Inhibition of Escherichia coli DNA polymerase 1 Klenow fragment at 0.5 mM
[4] = test system: Hepatitis C virus; assay: Inhibition of HCV 1b NS5B Cdelta21 polymerase; parameters: species or system Hepatitis C virus subtype 1b
Procedure, shortened: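 N-terminal His-tagged NS5B lacking the C-terminal 21 residues (genotype 1b). RdRp activity read as total incorporation of radiolabeled UTP on poly rA/U12. IC50 taken from dose–response curves of 8–12 concentrations, run in duplicate in two independent experiments. DMSO held at 10% in all reactions.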

Row | SMILES | inhibition [1] [%] | inhibition at 250 µM [2] [%] | inhibition [3] [%] | IC50 [4] [µM]
1 | Cc1cc(-c2ccccc2)nc(N2C(=O)CSC2c2c(F)cccc2Cl)n1 (stereo not given) | < 50 | 65.5 | < 50 | 
2 | COc1cc(O)c2c(c1)oc(=O)c1c3cc(O)c(O)cc3oc21 [WEDELOLACTONE] |  |  |  | 36.1
3 | O=C(NN1C(=O)CSC1c1ccccc1F)c1cc(-c2ccc(F)cc2F)ccc1O (stereo not given) | < 50 | 92.4 |  | 48
4 | Cc1cc(-c2ccccc2)nc(N2C(=O)CSC2c2c(Cl)cccc2Cl)n1 (stereo not given) | < 50 | 63.6 | < 50 | 
5 | CCc1nnc(N2C(=O)CSC2c2c(F)cccc2F)s1 (stereo not given) | < 50 |  |  | 
6 | Cc1cccc(N2C(=O)CSC2c2ccc(-c3cccnc3)cc2)n1 (stereo not given) | < 50 | 64.2 | < 50 | 
7 | CC1SC(c2c(Cl)cccc2Cl)N(c2ccccn2)C1=O (stereo not given) | < 50 | 73 | < 50 | 
8 | O=C1CSC(c2c(F)cccc2F)N1c1nc(-c2ccccc2)cc(-c2ccccc2)n1 (stereo not given) | < 50 | 73.3 | < 50 | 
9 | O=C1CSC(c2c(F)cccc2Cl)N1c1ccc2ccccc2n1 (stereo not given) | < 50 | 60 | < 50 | 
10 | Cc1cc(C(F)(F)F)nc(N2C(=O)CSC2c2c(F)cccc2Cl)n1 (stereo not given) | < 50 | 63.6 | < 50 | 
11 | Cc1cc(C(F)(F)F)nc(N2C(=O)CSC2c2c(Br)cccc2Br)n1 (stereo not given) | < 50 | 76.3 | < 50 | 
12 | O=C1CSC(c2c(Cl)cccc2Cl)N1Cc1cccnc1 (stereo not given) | < 50 | 75.6 | < 50 | 
13 | O=C1CSC(c2c(F)cccc2Cl)N1c1nc(-c2ccccc2)cc(-c2ccccc2)n1 (stereo not given) | < 50 | 70.6 | < 50 | 
14 | O=C1CSC(c2c(Cl)cccc2Cl)N1c1nc(-c2ccccc2)cc(C(F)(F)F)n1 (stereo not given) | < 50 | 66.4 | < 50 | 
15 | O=C1CSC2(CCN(Cc3ccccc3)CC2)N1c1ccccn1 | < 50 | 85.6 | < 50 | 71.9
16 | O=C1CSC(c2c(Cl)cccc2Cl)N1c1nc(-c2ccccc2)cc(-c2ccccc2)n1 (stereo not given) | < 50 | 73.1 | < 50 | 
17 | CN(C)c1ccc(C2SCC(=O)N2c2ccccn2)cc1 (stereo not given) | < 50 | 76.4 | < 50 | 
18 | CC1SC(c2c(Cl)cccc2Cl)N(Cc2ccco2)C1=O (stereo not given) | < 50 | 97.8 | < 50 | 32.2
19 | O=C1CSC(c2ccc(-c3ccnc4ccccc34)cc2)N1c1ccccn1 (stereo not given) | < 50 | 62.2 | < 50 | 
20 | O=C1CSC(c2ccc(F)cc2)N1c1ccccn1 (stereo not given) | < 50 | 98 | < 50 | 31.9
21 | Cc1cccc(N2C(=O)CSC2c2ccc(N(C)C)cc2)n1 (stereo not given) | < 50 | 84.7 | < 50 | 79.4
22 | CC1SC(c2c(Cl)cccc2Cl)N(Cc2cccnc2)C1=O (stereo not given) | < 50 | 95.6 | < 50 | 41.8
23 | O=C1CSC(c2c(Cl)cccc2Cl)N1Cc1ccco1 (stereo not given) | < 50 | 72.3 | < 50 | 
24 | Cc1cc(C(F)(F)F)nc(N2C(=O)CSC2c2c(Cl)cccc2Cl)n1 (stereo not given) | < 50 | 72.1 | < 50 | 
25 | O=C1CCSC(c2c(Cl)cccc2Cl)N1Cc1ccco1 (stereo not given) | < 50 | 94.2 | < 50 | 52.6
26 | O=C1CSC(c2c(Br)cccc2Br)N1Cc1cccs1 (stereo not given) | < 50 | 62.3 | < 50 | 
